Screens (PubChem BioAssay)
Redox H2O2 prof = compounds producing H2O2 with reducing agent – biochemical, NIH compound library profiling, artefact control for MLSCN library redox annotation, primary screen; DTT-dependent redox cycling H2O2, phenol red/HRP absorbance; 100% = 100 µM peroxide control, 0% = buffer; activation, % at 10 µM; 200,000 tested, 0.03% active; AID 878;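 active = activation of at least 50% relative to the plate's high and low controls in the primary single-dose screen; inactive = activation below 50%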;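 also: compound incubated with DTT at 0.8 mM final as the reducing agent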
Pf gametocyte = P. falciparum stage V gametocyte viability inhibition; 150,000 tested, 0.065% active; inhibition, % at 10.9 µM; P. falciparum stage V gametocytes, ATP luminescence, 24 h; AID 743093;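 active = inhibition above the mean plus 3 SD of compounds within the control limits, set per campaign, cut at about 38% in these data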;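 also: 0% = DMSO wells and 100% = medium only without gametocytes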
PKD1 inh = blocks activity of human protein kinase D1; AID 797; Q15139; inhibition, % (test concentration not listed); 200,000 tested, 0.056% active; PKD1 kinase fluorescence polarization assay; in the data active = inhibition above about 50%
Target sequence (Q15139 whole entry, looked up): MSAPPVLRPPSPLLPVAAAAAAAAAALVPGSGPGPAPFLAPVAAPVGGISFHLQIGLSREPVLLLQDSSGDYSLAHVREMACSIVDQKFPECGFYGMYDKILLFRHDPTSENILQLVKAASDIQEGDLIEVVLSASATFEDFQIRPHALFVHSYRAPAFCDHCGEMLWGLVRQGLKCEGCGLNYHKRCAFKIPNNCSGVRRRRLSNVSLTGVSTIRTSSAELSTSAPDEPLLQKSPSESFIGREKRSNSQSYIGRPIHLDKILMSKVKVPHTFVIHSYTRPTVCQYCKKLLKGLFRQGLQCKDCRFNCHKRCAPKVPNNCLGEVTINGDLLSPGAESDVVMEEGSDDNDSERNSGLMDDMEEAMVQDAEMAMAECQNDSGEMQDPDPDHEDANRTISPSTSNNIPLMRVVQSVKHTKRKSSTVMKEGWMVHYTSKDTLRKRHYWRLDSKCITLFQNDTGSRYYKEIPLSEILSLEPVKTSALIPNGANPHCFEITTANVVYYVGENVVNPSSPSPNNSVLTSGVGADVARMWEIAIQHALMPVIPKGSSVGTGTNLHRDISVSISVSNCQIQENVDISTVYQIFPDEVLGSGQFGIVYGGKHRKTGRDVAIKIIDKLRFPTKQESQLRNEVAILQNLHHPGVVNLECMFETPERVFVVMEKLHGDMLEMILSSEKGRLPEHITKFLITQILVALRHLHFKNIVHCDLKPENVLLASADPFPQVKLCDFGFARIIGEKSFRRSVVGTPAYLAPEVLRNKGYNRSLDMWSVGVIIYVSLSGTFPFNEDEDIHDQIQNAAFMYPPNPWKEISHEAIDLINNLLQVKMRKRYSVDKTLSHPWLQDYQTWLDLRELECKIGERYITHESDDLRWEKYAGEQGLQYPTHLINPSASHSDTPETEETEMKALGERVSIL
HMGR II inh = inhibitors of class II HMG-CoA reductase from Enterococcus faecalis; 190,000 tested, 0.41% active; AID 1066; purified E. faecalis HMGR, NADPH absorbance 340 nm kinetic; inhibition, % at 10 µM;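 active = inhibition above a set limit, the median over all tested compounds plus 3 SD, cut at about 9.5% in these data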;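 also: enzyme runs in reverse so mevalonate oxidation gives rising NADPH absorbance; 0% = complete reaction with DMSO and 100% = background rate lacking mevalonate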
m-calpain inh = inhibitors of pig calpain II; purified calpain II, fluorogenic peptide substrate, 30 min; inhibition, % at 16 µM; 220,000 tested, 0.37% active;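 active = inhibition above about 50%, limit read from the data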
Rad51 HR inh = Rad51 (human) homologous recombination inhibition; Q06609; hRad51 DNA strand exchange, fluorescence dequenching; inhibition, % at 10 µM; 200,000 tested, 0.085% active;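 active = inhibition above 40% at the single screening dose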;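 also: 0% = DMSO control wells and 100% = blanks with heterologous ssDNA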
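Test system – preformed human Rad51 ssDNA filaments · Reagent – Donor/quencher-labelled 47-bp dsDNA substrate · Incubation – 37 °C 15-min filament assembly, 30-min compound preincubation, 15-min exchange · Signal – FRET fluorescence dequenching, excitation 485 nm, emission 520 nm · Read-out – percent inhibition from fluorescence, normalised to plate control and blank means · Benchmarks – plate control and blank wells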
Numbers without * were called inactive; / = no result shown. In the library only some 0.81% were active in any assay of this set; here they are far more common.

SMILES	Redox H2O2 prof	Pf gametocyte	PKD1 inh	HMGR II inh	m-calpain inh	Rad51 HR inh
Cc1cccc(C)c1OCC(O)CN1CCC(CN2C(=O)c3cccc4cccc(c34)C2=O)CC1 (stereo unspecified)	0	/	-1	0	-5	5
Cc1cc([N+](=O)[O-])nn1CC(=O)Nc1ccc(F)cc1	0	-19	-3	11*	5	7
O=C(NN=C1CCCCCC1)c1cccnc1	0	0	-3	-2	6	10
COC(=O)CS(=O)(=O)c1ccc(C)cc1	0	1	-5	4	-17	-3
COc1ccc(-c2cc(C(=O)NC(Cc3cc4ccccc4[nH]3)C(=O)O)c(C)o2)cc1OC (stereo unspecified)	-9	4	0	-7	52*	/
Cc1nn(-c2ccccc2)c(Cl)c1/C=N/NC(=O)c1ccc(NS(=O)(=O)c2cccs2)cc1	0	/	-10	9.6*	-86	-5
CC(=O)N1CCN(S(=O)(=O)c2ccc(F)c(Cl)c2)CC1	0	-7	-6	4	-8	-3
C=CCNC(=S)N/N=C/c1ccc(C)c([N+](=O)[O-])c1	-1	/	-6	-7	52*	/
Cc1ccc(NC(=S)NC(=O)CC2CC(C)(C)OC2=O)cc1 (stereo unspecified)	-2	/	-3	28*	-16	/
CCCNC(=O)CN1C(=O)NC(CCc2ccccc2)C1=O (stereo unspecified)	0	-15	-1	12*	-14	12
Cc1cc(C)cc(-n2c3nc4ccccc4nc3c3c(=O)n(Cc4ccco4)cnc32)c1	0	23	1	17*	-215	-5
CC1=C(C(=O)OCC(C)C)[C@]23C(=O)c4ccccc4[C@@]2(O1)OC(N)=C3C#N	1	/	-3	-3	26	4
O=C(Cn1ncc2ccccc21)N1CCN(c2cccc(C(F)(F)F)c2)CC1	-4	/	0	18*	-7	1
Cc1ccc(Cn2cnc3c(cnn3-c3ccc(F)cc3)c2=O)cc1	2	17	-10	-4	-12	/
Cc1[nH]n(-c2ccc(C(=O)O)cc2)c(=O)c1CCO	2	/	-4	-1	58*	7
O=C1C=C(Nc2ccccc2)c2ccccc2C1=O	4	/	-3	-4	21	7
COc1ccc(O)c(C(=O)c2coc(=N)c(C(=O)Nc3ccc(SC(F)F)cc3)c2)c1	0	23	-2	1	-18	-48
COc1ccc(CCNC(=O)c2cc3ccccc3oc2=O)cc1	/	-5	/	/	/	/
CC(=O)NC(Cc1cccc(F)c1)C(=O)NC1CCN(c2ncccc2[N+](=O)[O-])CC1 (stereo unspecified)	2	-13	-5	16*	-8	6
CSc1cccc(NC(=O)CSc2ccc(C)cc2)c1	0	/	-6	-1	5	10
O=C(Nc1ccccc1C(=O)O)c1ccc(NC(=O)c2ccc(Br)o2)cc1	0	/	-3	-3	-13	-7
Cn1c(NCc2ccccc2)nc2c1c(=O)n(Cc1ccccc1)c(=O)n2C	1	-32	1	1	62*	6
COc1ccc2c(Cn3cnc4cc([N+](=O)[O-])ccc4c3=O)cc(=O)oc2c1	/	/	/	/	1	-5
CC(C)N(Cc1nc(-c2ccccc2)no1)C(=O)c1ccc(Cl)cc1	0	/	-7	-5	21	5
Cn1c(-c2cccc(Br)c2)cnc1NCc1cccnc1	0	21	-3	0	0	-8
SMILES	Redox H2O2 prof	Pf gametocyte	PKD1 inh	HMGR II inh	m-calpain inh	Rad51 HR inh
Cc1ccccc1NC(=S)N(CCN1CCCCCC1)Cc1cccs1	1	3	-5	10*	-3	10
COc1ccccc1NC(=S)N1CCCc2ccccc21	0	0	-2	16*	-4	0
CC(=O)c1c(C)nn(-c2ccccc2)c1C	/	-8	/	/	-6	-8
COC(=O)c1c(-c2ccc(S(C)(=O)=O)cc2)sc2ccc(OC)cc12	/	-14	/	/	/	/
Cc1noc(C)c1COC(=O)Cc1ccc(Br)cc1	0	-6	1	-7	43	8
C/C(=N\Nc1ccc(Cl)c(C(=O)O)c1)c1ccccn1	/	-1	/	/	-1	10
CCCCCCCCCn1c2c(c(=N)c3c1CCC3)CCC2	0	/	-1	-2	51*	9
CCOC(=O)c1c(NC(=O)CSc2nnc(C)s2)sc2c1CCC(CC)C2 (stereo unspecified)	1	/	-3	14*	13	2
CCCCCCCCOC(=O)C1=C(C)Nc2nnnn2C1c1cccs1 (stereo unspecified)	0	-13	0	1	50*	8
CCCCN1CC[C@H]2C=CC[C@@H](C(=O)Nc3nccs3)[C@H]2C1=O	/	-24	/	/	/	2
Cn1c(=O)[nH]c(=O)c2[nH]c(N(Cc3ccccc3)Cc3ccccc3)nc21	1	7	-3	0	65*	9
COC(=O)c1c(C)cc(O)c(C=O)c1O	/	/	/	/	/	-9
C=CCn1c(SCc2nc3sc4c(c3c(=O)[nH]2)CCCC4)nc2ccccc2c1=O	0	1	-4	-1	1	-27
O=C(c1ccc(Cl)nc1)N1CCN(S(=O)(=O)c2ccccc2)CC1	/	-15	/	/	-13	/
COC(=O)c1cccc(C23CC4(C2)[C@H](CN(Cc2cccnc2)[C@@H]4c2ccccc2)C3c2ccccc2)c1 (stereo partly specified)	/	18	/	/	-7	-4
COC(=O)Cc1cc(=O)n2[nH]c(C)nc2n1	-1	2	-7	-5	-36	-1
CCN1/C(=C/C(C)=C/c2sc3ccccc3[n+]2CC)Sc2ccccc21	0	-19	1	1	17	81*
Cc1ccc(C(=O)Nc2nccc(-c3cccs3)n2)cc1	-9	13	3	-5	-13	1
COc1ccc2[nH]c(=O)c(-c3nnn(-c4ccc(Cl)c(Cl)c4)n3)cc2c1	/	/	/	/	/	8
S=c1[nH]nc(COc2ccccc2)n1Cc1ccccc1	0	6	3	-5	16	-5
CCOC(=O)C1CCN(C(=O)c2c(-c3ccccc3)noc2C)CC1	0	-2	3	14*	-36	-5
CN(CC(=O)Nc1ccc(Cl)c(C(F)(F)F)c1)C(=O)/C=C/c1ccco1	0	57*	-8	2	-4	1
NC1=NC(=O)S/C1=C\c1ccc(F)cc1	-2	-12	1	24*	-16	2
Cc1ccsc1C(=O)C1CCCN(Cc2cc(F)ccc2-n2cccn2)C1 (stereo unspecified)	-1	-12	-3	18*	9	-5
Cc1onc(C(=O)Nc2cccnc2Cl)c1[N+](=O)[O-]	0	-4	-1	6	-7	6
CNS(=O)(=O)c1ccc(NC(=O)C(CCSC)NC(N)=O)cc1 (stereo unspecified)	-1	/	-7	-11	-1	5
Cc1ccc(Cl)c(OCC(=O)OCC(=O)NC2CCCc3ccccc32)c1 (stereo unspecified)	1	7	-1	13*	-11	0
CC(C)Cn1c(N)c(C(=O)COC(=O)c2ccc(F)cc2)c(=O)n(C)c1=O	0	-35	0	0	53*	3
